Screening data (PubChem)
A selection: hits, their analogues and other compounds. The true share with any hit is near 2%.
Granule exo inh: blocks lytic granule exocytosis. 360,000 compounds, 0.66% hits. TALL-104 LAMP-1 surface exposure, flow cytometry; cells stimulated with thapsigargin and PMA. AID 651702. inhibition, % at 10 µM;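 active means inhibition above about 55%, limit read from the data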
ABCB6 inh 2: inhibitors of human ABC transporter ABCB6; K562-ABCB6 porphyrin accumulation, flow cytometry, 1 h; stronger effect = lower value; AID 602162; fluorescence ratio to DMSO, % at 10 µM; 360,000 compounds, 0.19% hits;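 active means fluorescence ratio to DMSO below 75%, the collection mean minus 3 SD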;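 further: signal is porphyrin accumulated inside mitochondria; lower ratio means ABCB6 inhibition with less porphyrin fluorescence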
DAGLB inhibitor: diacylglycerol lipase beta (human) inhibition; Q8NCG7; HEK293T DAGLB membrane lysate, EnzChek fluorogenic substrate; inhibition, % at 5.17 µM; 340,000 compounds, 0.059% hits; AID 504411; in the data active means inhibition above about 34%
FGF22 binding: binders of recombinant human FGF22 by thermal shift. SYPRO orange fluorescence; percent of sucrose octasulfate shift, DMSO zero. activity (Tm shift, normalised), % at 9.99 µM. Q9HCT0. 340,000 compounds, 1.5% hits. AID 651658;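 active means mean Tm shift, scaled 0 neutral to 100 positive control, at about 1.3% or above, every replicate too, limit read from the data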
Target sequence (Q9HCT0 whole entry, looked up): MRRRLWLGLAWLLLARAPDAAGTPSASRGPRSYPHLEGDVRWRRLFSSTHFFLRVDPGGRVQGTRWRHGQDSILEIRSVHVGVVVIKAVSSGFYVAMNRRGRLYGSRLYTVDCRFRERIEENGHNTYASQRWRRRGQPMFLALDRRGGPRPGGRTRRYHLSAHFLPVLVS
VLA-4 inh: inhibition in a human VLA-4 binding assay; AID 2557; 330,000 compounds, 0.2% hits; P13612; inhibition, % (about 7 µM as worked out from the volumes in the protocol); VLA-4 expressing cells, ligand binding flow cytometry; in the data active means inhibition above about 50%
MT1-MMP act inh: MT1-MMP (human) activation inhibition | GFP/RFP ratio change, % at 20 µM | P50281 | 360,000 compounds, 0.061% hits | HT1080 RFP-PRO-GFP cells, GFP/RFP ratio fluorescence, overnight; percent of plate control window, DMSO zero;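 active means GFP/RFP ratio change of at least 30% with cell ATP level not reduced by more than half and red fluorescence within 50% of control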
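Assay system: HT1080 RFP-PRO-GFP cells | Dosing: 20 µM single dose, 1% DMSO | Incubation: Cells overnight before dosing, compound overnight, 37 °C, 5% CO2 | Evaluation: GFP/RFP fluorescence ratio | Control set: DMSO-only wells and HT1080 RFP-L50D-GFP cell wells as references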
MT1-MMP conf: validation of inhibitors of human MT1-MMP activation | shares compounds with MT1-MMP act inh | HT1080 RFP-PRO-GFP cells, GFP and RFP fluorescence ratio, overnight | inhibition, % at 20 µM | 200 compounds, 10% hits;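 active means inhibition of at least 50% in the primary cell screen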
Large screens that a line does not name were inactive (follow-up assays come after a bar, where shown).

Cc1ccc(C(=O)COC(=O)c2ccc3c(c2)C(=O)N(c2cccc4ncccc24)C3=O)cc1	none
CN(C)c1ccc(N=Cc2nc(-c3ccccc3)oc2O)cc1	none (no result: FGF22 binding)
COc1ccccc1C(=O)Nc1ccc2c(c1)C(=O)N(C)C[C@H](OC)[C@@H](C)CN(C)[C@@H](C)CO2	none (no result: Granule exo inh, ABCB6 inh 2, DAGLB inhibitor, VLA-4 inh, MT1-MMP act inh)
CC1=NN(c2ccccc2)C(=O)/C1=C/C=C/C=C/N(C)C	MT1-MMP act inh 40.3 (no result: FGF22 binding) | MT1-MMP conf inactive
CCC(=O)Oc1ccc(C(=O)Nc2ccccc2C(=O)NCC(C)C)cc1	none
C[C@@H]1CN([C@H](C)CO)C(=O)c2cccc(NC(=O)c3nc4ccccc4s3)c2O[C@H]1CN(C)Cc1ccc(C(=O)Nc2ccccc2N)cc1	none (no result: Granule exo inh, ABCB6 inh 2, DAGLB inhibitor, VLA-4 inh, MT1-MMP act inh)
C[C@@H]1CN([C@@H](C)CO)C(=O)c2cc(NS(=O)(=O)c3ccccc3)ccc2O[C@@H](C)CCCCO[C@@H]1CN(C)S(=O)(=O)c1ccc(F)cc1	none (no result: Granule exo inh, ABCB6 inh 2, DAGLB inhibitor, VLA-4 inh, MT1-MMP act inh)
COc1ccc(Nc2nc3cc(C)ccc3cc2C#N)cc1	none
CN(C)C(=O)[C@@]1(Cc2ccccc2)N=C(c2ccc(OCCCO)cc2)O[C@H]1c1ccccc1	none (no result: Granule exo inh, ABCB6 inh 2, DAGLB inhibitor, VLA-4 inh, MT1-MMP act inh)
CCCC(=O)Nc1ccc2c(c1)C(=O)N(C)[C@H]1CC[C@@H](CC(=O)NCCOC)O[C@@H]1CO2	none (no result: Granule exo inh, ABCB6 inh 2, DAGLB inhibitor, VLA-4 inh, MT1-MMP act inh)
Cc1cc2cc(CN3C(=O)c4ccccc4C3=O)ccc2n1C	MT1-MMP act inh 31.9 (no result: FGF22 binding) | MT1-MMP conf inactive
COc1ccc(NC(=O)CSc2nnnn2-c2ccccc2OC)c(OC)c1	none
CN1C(=O)/C(=C2/C=Cc3ccccc3N2CCCS(=O)(=O)O)SC1=S	MT1-MMP act inh 41.8 (no result: FGF22 binding) | MT1-MMP conf inactive
Cc1ccc(C2CC(=O)Oc3cc(O)ccc32)cc1 (stereo not given)	MT1-MMP act inh 38.0 | MT1-MMP conf inactive
CC1=C/C(=C(/c2cc(C)c(O)c(Br)c2)c2ccccc2S(=O)(=O)O)C=C(Br)C1=O	MT1-MMP act inh 63.3 (no result: FGF22 binding) | MT1-MMP conf 50.1
COC(=O)C[C@@H]1C[C@H]2c3cc(NC(=O)NC4CCCCC4)ccc3O[C@H]2[C@H](CO)O1	none (no result: Granule exo inh, ABCB6 inh 2, DAGLB inhibitor, VLA-4 inh, MT1-MMP act inh)
CCn1c(O)c(/C=N/n2cnnc2)sc1=S	MT1-MMP act inh 30.5 (no result: FGF22 binding) | MT1-MMP conf inactive
CO[C@@H]1CN(C)C(=O)c2cc(NC(=O)c3ccccc3F)ccc2OC[C@H](C)N(C(=O)c2ccccc2F)C[C@@H]1C	none (no result: Granule exo inh, ABCB6 inh 2, DAGLB inhibitor, VLA-4 inh, MT1-MMP act inh)
CCC(=O)N[C@@H]1CC[C@@H](CC(=O)NCc2ccccc2OC)O[C@@H]1CO	none (no result: Granule exo inh, ABCB6 inh 2, DAGLB inhibitor, VLA-4 inh, MT1-MMP act inh)
COc1ccc(S(=O)(=O)N2CCC(C)CC2)cc1OC	none
C[C@@H]1CN([C@@H](C)CO)C(=O)c2cc(-c3cccc(F)c3)cnc2O[C@H]1CN(C)Cc1ccccn1	none (no result: Granule exo inh, ABCB6 inh 2, DAGLB inhibitor, VLA-4 inh, MT1-MMP act inh)
CCCN1/C(=C2/SC(=S)N(CC)C2=O)C=Cc2ccccc21	MT1-MMP act inh 40.5 (no result: FGF22 binding) | MT1-MMP conf inactive
ClCC1NCC(c2ccccc2Cl)c2c1[nH]c1ccccc21 (stereo not given)	MT1-MMP act inh 36.8 | MT1-MMP conf inactive
O=C(O)c1cccc2[nH]c(C(F)(F)F)nc12	none (no result: FGF22 binding)
Cc1cccc2c1NC1(CCCC1)CC2C (stereo not given)	MT1-MMP act inh 30.4 (no result: DAGLB inhibitor) | MT1-MMP conf inactive
Nc1cccc2[nH]c(C(F)(F)F)nc12	MT1-MMP act inh 51.2 | MT1-MMP conf inactive
CN(C)c1ccc(N=Cc2cccn2C)cc1	MT1-MMP act inh 39.2 | MT1-MMP conf inactive
CCOc1ccc(N2CC(=O)SC2=S)cc1	MT1-MMP act inh 37.0 | MT1-MMP conf inactive
Cc1noc(C)c1NC(=O)N(C)C[C@@H]1Oc2ccc(NC(=O)CCCCCC(=O)Nc3ccccc3N)cc2CC(=O)N([C@H](C)CO)C[C@H]1C	none (no result: Granule exo inh, ABCB6 inh 2, DAGLB inhibitor, VLA-4 inh, MT1-MMP act inh)
CCn1c(=O)c(=O)[nH]c2cc(C(=O)NC3CCCc4ccccc43)ccc21 (stereo not given)	MT1-MMP act inh 31.3 (no result: FGF22 binding) | MT1-MMP conf inactive
